Source: PubChem
Rows were chosen to be rich in hits. Some 5.8% of all compounds tested hit in one or more screens of this group.
Tcruzi prolif – T. cruzi intracellular proliferation inhibitors, primary screen, cell-based, beta-gal Tulahuen parasites, NIH3T3 host, luminescence | T. cruzi beta-gal in NIH3T3, GalScreen luminescence, 90 h | inhibition, % at 8.34 µM | AID 624255, 2012 | actives 5.9% (n = 77,000);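 active = mean inhibition above about 93%, with at least 55% of replicates each passing it, limit read from the data, passing the limit was not always enough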
IDH1 mut inh – inhibitors of IDH1 R132H reductase, primary screen, biochemical, plate reader, single point. Isocitrate dehydrogenase [NADP] cytoplasmic (Homo sapiens), O75874. diaphorase/resazurin fluorescence, 60 min. inhibition, % at 10 µM. actives 0.18% (n = 70,000). AID 624101, 2012; in the data active = inhibition above about 34%;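 note: 0% = DMSO and 100% = no enzyme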
Pf Dd2 growth – P. falciparum Dd2 growth inhibitors, primary screen, SYBR Green fluorescence, single dose replicates; 72 h; active compounds read low; actives 2.3% (n = 94,000); activity change, % at 10 µM; in the data active = activity change below about -80%
KDM4C inh – inhibitors of GASC-1 (KDM4C) histone demethylase, primary screen, biochemical, single concentration HTS; AID 720574, 2013; Lysine-specific demethylase 4C (Homo sapiens), Q9H3R0; inhibition, % at 12.5 µM; GST-KDM4C 2-372, H3K9me3 peptide, LANCE TR-FRET; actives 0.15% (n = 96,000);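 active = mean replicate inhibition above about 25%, with at least 55% of replicates also reaching it, limit read from the data, passing the limit was not always enough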
Target sequence (Q9H3R0 2-372 limits assumed): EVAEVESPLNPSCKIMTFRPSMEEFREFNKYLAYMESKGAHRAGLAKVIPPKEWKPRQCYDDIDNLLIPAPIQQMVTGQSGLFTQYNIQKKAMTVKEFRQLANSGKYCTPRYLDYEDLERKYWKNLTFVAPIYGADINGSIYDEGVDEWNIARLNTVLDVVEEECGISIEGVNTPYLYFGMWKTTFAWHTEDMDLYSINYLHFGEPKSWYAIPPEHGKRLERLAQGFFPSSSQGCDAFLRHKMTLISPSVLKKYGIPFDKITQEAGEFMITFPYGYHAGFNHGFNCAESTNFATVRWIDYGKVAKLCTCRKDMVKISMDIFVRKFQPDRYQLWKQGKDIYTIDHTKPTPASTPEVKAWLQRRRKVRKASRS
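System: N-terminal GST-fused human GASC-1 (KDM4C) fragment, residues 2-372 / Amount: 10 nM GST-KDM4C in enzyme reaction / Also added: H3K9me3 peptide with Fe(II)/2OG / Times: 30 min demethylation and 1 h detection at room temperature / Signal: LANCE TR-FRET / Read-out basis: Fall in 671/618 emission ratio as inhibition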
Active calls of the source: *; · = not tested or not shown.

SMILES	Tcruzi prolif	IDH1 mut inh	Pf Dd2 growth	KDM4C inh
C[C@@H]1CN([C@H](C)CO)C(=O)c2cc(NC(=O)NC3CCCCC3)ccc2O[C@@H](C)CCCCO[C@@H]1CN(C)S(=O)(=O)c1cccs1	90	-1	-84*	-3
C[C@H](CO)N1C[C@H](C)[C@H](CN(C)S(=O)(=O)c2ccc(C(F)(F)F)cc2)OCc2ccccc2-c2c(n(C)c3ccccc23)C1=O	·	·	-94*	0
CC(C)OC(=O)N(C)C[C@H]1OCc2ccccc2-c2c(n(C)c3ccccc23)C(=O)N([C@H](C)CO)C[C@H]1C	29	-2	-83*	-1
COc1ccc(C#Cc2cccc(-c3nc(C(=O)N[C@@H]4CCN(Cc5ccccc5)C4)cc4c3[C@H](CCO)N(S(=O)C(C)(C)C)C4)c2)cc1OC (some centres not stated)	·	·	-84*	·
Cc1noc(C)c1NC(=O)Nc1ccc2c(c1)C(=O)N([C@H](C)CO)C[C@H](C)[C@H](CN(C)C(=O)Nc1ccc(F)cc1)OCCCC[C@H](C)O2	38	·	-1	1
CCCNC(=O)N1[C@H](C#N)[C@H](c2ccc(C#Cc3cccc(F)c3)cc2)[C@H]1CO	94	·	-85*	-1
C/C=C/c1ccc2c(c1)[C@@H]1[C@@H](CCN1S(=O)(=O)c1ccccc1C)[C@H](CO)N2	·	·	-86*	-2
Cc1noc(C)c1S(=O)(=O)Nc1ccc2c(c1)C(=O)N([C@@H](C)CO)C[C@@H](C)[C@@H](CN(C)Cc1ccc(Cl)c(Cl)c1)OCCCC[C@@H](C)O2	94	·	-82*	0
C[C@@H]1CN([C@@H](C)CO)C(=O)c2cc(C#C[C@@H](C)O)cnc2O[C@@H]1CN(C)C(=O)Cc1ccccn1	11	·	37	1
C[C@@H]1CCCCO[C@@H](CN(C)Cc2ccc(Cl)c(Cl)c2)[C@H](C)CN([C@H](C)CO)C(=O)c2cc(NS(=O)(=O)c3ccc(F)cc3)ccc2O1	87	·	-84*	1
CS(=O)(=O)N1[C@H](C#N)[C@H](c2ccc(C#CC3CCCCC3)cc2)[C@H]1CO	99*	·	-20	-2
C/C=C/c1ccc2c(c1)O[C@@H](CN(C)Cc1ccc(F)cc1)[C@@H](C)CN([C@@H](C)CO)S2(=O)=O	91	-2	-44	0
CCC(=O)NC[C@H]1[C@@H](c2ccc(-c3cccc(F)c3)cc2)[C@H](CO)N1C(=O)CC	30	·	19	-3
COc1ccccc1Nc1nc(N)nc(CSc2nc3ccccc3s2)n1	·	0	·	·
COCC(=O)N1CCCCN2[C@H](CO)[C@@H](c3ccc(C#Cc4ccccc4)cc3)[C@@H]2C1	29	·	32	0
C[C@@H]1CN([C@H](C)CO)S(=O)(=O)c2ccc(C#C[C@@H](C)O)cc2O[C@H]1CN(C)C(=O)Nc1ccccc1	77	·	-92*	·
C[C@@H]1CN([C@H](C)CO)C(=O)c2ccccc2-c2ccccc2CO[C@H]1CN(C)C(=O)Nc1cccc(C(F)(F)F)c1	75	·	-87*	0
O=C(CCc1ccc(O)cc1)CC(CCc1ccc(O)cc1)O[C@@H]1OC[C@@H](O)[C@H](O)[C@H]1O (some centres not stated)	·	0	·	·
O=C(NCc1ccncn1)[C@@H]1[C@@H](CO)[C@@H]2Cn3c(ccc(-c4ccccc4)c3=O)[C@@H]2N1CC1CC1	-2	·	10	8
CC(C)CC#Cc1ccc2c(c1)O[C@H](CN(C)Cc1ccc(C(=O)O)cc1)[C@@H](C)CN([C@H](C)CO)S2(=O)=O	·	16	-13	·
COc1ccc(C#Cc2cccc(-c3nc(C(=O)Nc4ccc(-c5ccccc5)cc4)cc4c3[C@@H](CCO)N(S(=O)C(C)(C)C)C4)c2)cc1OC (some centres not stated)	·	·	-89*	-2
COc1ccccc1C#Cc1ccc([C@H]2[C@@H](C#N)N(C(=O)C3CCC3)[C@H]2CO)cc1	94	·	-90*	-1
CCNC(=O)[C@H]1[C@H](CO)[C@H]2Cn3c(ccc(/C=C/c4ccccc4)c3=O)[C@H]2N1C(C)=O	-23	·	-6	-1
O=C(NCc1ccc2c(c1)OCO2)[C@@H]1[C@@H](CO)[C@@H]2Cn3c(cccc3=O)[C@H]1N2Cc1ccncc1	38	·	7	-1
O=S(=O)(c1ccccc1)N1CCCCN2[C@@H](CO)[C@@H](c3ccc(-c4ccccc4)cc3)[C@@H]2C1	81	·	-44	1
SMILES	Tcruzi prolif	IDH1 mut inh	Pf Dd2 growth	KDM4C inh
COc1ccc(CN2C[C@H](C)[C@@H](OC)CN(C)C(=O)c3cc(NC(=O)c4nc5ccccc5s4)ccc3OC[C@@H]2C)cc1	·	0	-85*	0
COc1ccc(CN(C)C[C@@H]2Oc3ccc(NC(=O)Nc4ccccc4)cc3C(=O)N([C@H](C)CO)C[C@@H]2C)cc1	24	-1	2	-1
COc1ccc2c3c(n(C)c2c1)[C@H](CO)N(Cc1cccnc1)CC31CN(C(=O)NC(C)C)C1	·	·	-88*	1
CC(=O)N(C)C[C@@H]1[C@@H](c2ccc(-c3ccccc3)cc2)[C@H](CO)N1C(=O)C1CC1	-24	·	12	1
CN(C)C(=O)c1cccc(-c2ccc([C@H]3[C@@H](CO)N(C(=O)C4CCCC4)[C@H]3C#N)cc2)c1	·	·	-70	-1
O=C(CNS(=O)(=O)c1cc(Cl)ccc1Cl)Nc1ccc(Oc2ccccc2)cc1	·	0	·	·
CCCNC(=O)N(C)C[C@@H]1Oc2cc(-c3cccnc3)ccc2S(=O)(=O)N([C@@H](C)CO)C[C@@H]1C	-8	24	7	30*
COc1cccc(C#Cc2ccc([C@H]3[C@@H](CO)N4C(=O)CN(C(C)=O)C[C@@H]34)cc2)c1	·	·	19	-1
C[C@@H]1CN([C@H](C)CO)C(=O)c2cc(NC(=O)Cc3ccccc3)ccc2O[C@@H]1CN(C)Cc1ccc(C(=O)Nc2ccccc2N)cc1	73	·	-85*	2
O=C(c1ccncc1)N1C[C@H]2[C@@H](c3ccccc31)[C@H](CO)N2C(=O)Nc1ccccc1Cl	-11	·	3	0
O=C(C1CCCC1)N1CC[C@@H]2[C@H]1c1cc(-c3cccc(F)c3)ccc1N[C@@H]2CO	·	·	-82*	12
C[C@@H]1CN([C@@H](C)CO)C(=O)c2cc(C#CCc3ccccc3)cnc2O[C@H]1CN(C)CC1CCCC1	88	11	-86*	9
COC(=O)CN(c1cc([N+](=O)[O-])ccc1C)S(C)(=O)=O	·	0	·	·
COc1ccc2c3c(n(C)c2c1)[C@H](CO)N(Cc1ccc(F)cc1)CC31CCN(CC2CC2)CC1	·	·	-84*	0
C[C@@H]1CN([C@H](C)CO)C(=O)c2cc(NC(=O)Nc3cccc4ccccc34)ccc2O[C@@H](C)CCCCO[C@H]1CN(C)Cc1ccc(Cl)c(Cl)c1	·	1	-70	0
